Published values from different studies.
Lines come from different studies, so protocols differ.
ABL1 Q252H non-phosphorylated: Tyrosine-protein kinase ABL1, non-phosphorylated (ABL1, Homo sapiens, UniProt P00519, Q252H)
ABL1 T315I: Tyrosine-protein kinase ABL1 (ABL1, Homo sapiens, UniProt P00519, T315I)
ABL1 E255K phosphorylated: Tyrosine-protein kinase ABL1, phosphorylated (ABL1, Homo sapiens, UniProt P00519, E255K)
ABL1 Y253F: Tyrosine-protein kinase ABL1 (ABL1, Homo sapiens, UniProt P00519, Y253F)
ABL1 T315I phosphorylated: Tyrosine-protein kinase ABL1, phosphorylated (ABL1, Homo sapiens, UniProt P00519, T315I)
ABL1 F317I non-phosphorylated: Tyrosine-protein kinase ABL1, non-phosphorylated (ABL1, Homo sapiens, UniProt P00519, F317I)
ABL1 non-phosphorylated: Tyrosine-protein kinase ABL1, non-phosphorylated (ABL1, Homo sapiens, UniProt P00519)
ABL1 Y253F phosphorylated: Tyrosine-protein kinase ABL1, phosphorylated (ABL1, Homo sapiens, UniProt P00519, Y253F)
ABL1 F317I phosphorylated: Tyrosine-protein kinase ABL1, phosphorylated (ABL1, Homo sapiens, UniProt P00519, F317I)

SMILES | target | test | conditions | remaining binding [%]
CCN1CCN(Cc2ccc(C(=O)Nc3ccc(C)c(Oc4ccc5c(c4)CC(=O)N5)c3)cc2C(F)(F)F)CC1 | ABL1 Q252H non-phosphorylated | binding, competition with immobilised ligand | 1 µM | 3
C[C@H]1CCN(c2nccc(-c3cnn4ncccc34)n2)C1 | ABL1 T315I | binding | 1 µM | 82
COc1cnc(Nc2cccc(S(N)(=O)=O)c2)nc1N1CCN(c2ccccc2)CC1 | ABL1 E255K phosphorylated | binding, competition with immobilised ligand | 1 µM | 84
c1cnn2ncc(-c3ccnc(N4CCC45COC5)n3)c2c1 | ABL1 Y253F | binding | 1 µM | 59
CC(C)(O)c1cncc(-c2nc3ccc(F)cc3n2C2CC2)c1 | ABL1 Q252H non-phosphorylated | cell-free assay, competition with immobilised ligand | 1 µM | 89
O=C(c1ccc(Nc2nccc(-c3cc4ccccc4s3)n2)cc1)N1CCC(N2CCCC2)CC1 | Tyrosine-protein kinase ABL1, phosphorylated (ABL1, Homo sapiens, UniProt P00519, F317L) | binding, competition with immobilised ligand | 1 µM | 100
c1cncc(-c2cccc(Nc3nccc(NC4CCCCC4)n3)c2)c1 | ABL1 T315I phosphorylated | binding, competition with immobilised ligand | 10 µM | 73
C[C@@H](c1ccc(-n2cnc3c(N)ncnc32)cc1)N1CCc2nn(C)c(Cc3ccccc3)c2C1=O | ABL1 Q252H non-phosphorylated | binding, competition with immobilised ligand | 0.1 µM | 26
O=C(Nc1c[nH]nc1C(=O)NC1CCNCC1)c1cc(F)cc(F)c1 | ABL1 F317I non-phosphorylated | binding, competition with immobilised ligand | 1 µM | 100
CC(C)(C)c1ccc(-c2nc(CBr)nn2-c2cccc(O)c2)cc1 | ABL1 non-phosphorylated | cell-free assay, competition with immobilised ligand | 10 µM | 82
O=C(NCCCN1CCOCC1)c1ccc(Nc2ncc(Cl)c(-c3ccc(Cl)s3)n2)cc1 | Tyrosine-protein kinase ABL1, phosphorylated (ABL1, Homo sapiens, UniProt P00519, M351T) | binding, competition with immobilised ligand | 1 µM | 27
COc1ncc2cc3ccccc3nc2c1C#N | ABL1 non-phosphorylated | cell-free assay, competition with immobilised ligand | 5 µM | 100
N[C@@H]1CCN(c2nccc(-c3cnn4ncccc34)n2)C1 | ABL1 Y253F | binding | 1 µM | 62
CN(C)CC#Cc1ccc(OCCCc2sc(N3CCc4cccc(C(=O)Nc5nc6ccccc6s5)c4C3)nc2C(=O)O)c(F)c1 | ABL1 T315I phosphorylated | cell-free assay, competition with immobilised ligand | 1 µM | 92
COc1cnc(Nc2cccc(S(N)(=O)=O)c2)nc1N1CCN(c2ccccc2)C(=O)C1 | ABL1 Q252H non-phosphorylated | binding, competition with immobilised ligand | 1 µM | 95
CN1CCN(c2ccc(Nc3nccc(-c4ccccc4)n3)cc2C(F)(F)F)CC1 | Tyrosine-protein kinase ABL1 (ABL1, Homo sapiens, UniProt P00519, F317L) | binding | 10 µM | 66
O=C(NCCCN1CCOCC1)c1ccc(Nc2nccc(-c3cc4ccccc4s3)n2)cc1 | ABL1 T315I phosphorylated | binding, competition with immobilised ligand | 1 µM | 41

SMILES | target | test | conditions | remaining binding [%]
CC1CCCN1c1nccc(-c2cnn3ncccc23)n1 (stereo not shown) | Tyrosine-protein kinase ABL1 (ABL1, Homo sapiens, UniProt P00519, H396P) | binding | 1 µM | 80
O=C(NCC1CCOCC1)c1n[nH]cc1NC(=O)c1c(F)cccc1F | ABL1 F317I non-phosphorylated | binding, competition with immobilised ligand | 1 µM | 86
CCOCCn1cc(C(=O)Nc2ccc(-n3nc(-c4cccnc4)cc3C(F)(F)F)cn2)ccc1=O | Tyrosine-protein kinase ABL1, phosphorylated (ABL1, Homo sapiens, UniProt P00519, Q252H) | cell-free assay, competition with immobilised ligand | 1 µM | 73
O=C(c1ccc(Nc2ncc(Cl)c(-c3cc4ccccc4s3)n2)cc1)N1CCC(N2CCCC2)CC1 | Tyrosine-protein kinase ABL1, phosphorylated (ABL1, Homo sapiens, UniProt P00519, H396P) | binding, competition with immobilised ligand | 1 µM | 13
C=CC(=O)N1CCC(C(=O)NCC(=O)N2CCN(c3nc(-c4cnc(N)nc4C(F)F)nc(N4CCOCC4)n3)CC2)CC1 | ABL1 Q252H non-phosphorylated | binding, competition with immobilised ligand | 1 µM | 94
Nc1ncc2c(n1)-c1c([nH]c3ccc(C#CC4CC4)cc13)CCCC2 | ABL1 Y253F phosphorylated | binding, competition with immobilised ligand | 1 µM | 95
COc1ccnn2ncc(-c3ccnc(N(C)C)n3)c12 | Tyrosine-protein kinase ABL1 (ABL1, Homo sapiens, UniProt P00519, Q252H) | binding | 1 µM | 82
C[C@H](c1ccc(F)cc1)N(Cc1cccc(C(=O)O)c1)C(=O)c1cnc2ccccc2c1 | ABL1 T315I phosphorylated | cell-free assay, competition with immobilised ligand | 1 µM | 75
CNC(=O)[C@@H]1CC[C@@H](n2c(-c3ccc4cnccc4c3)nc3ccc(C(=O)NCc4cccc(C(N)=O)c4)cc32)C1 | Tyrosine-protein kinase ABL1, non-phosphorylated (ABL1, Homo sapiens, UniProt P00519, F317L) | binding, competition with immobilised ligand | 1 µM | 97
COCCOc1nc(-c2ccc(Cl)nc2)nc2c1CN(C(=O)c1ncn3ccccc13)CC2 | ABL1 E255K phosphorylated | binding, competition with immobilised ligand | 0.1 µM | 100
CN(C)c1ncc(F)c(-c2cnn3ncccc23)n1 | ABL1 non-phosphorylated | binding, competition with immobilised ligand | 1 µM | 89
CN(c1ccnc(CNc2nc(Nc3ccc4c(c3)CC(=O)N4)ncc2C(F)(F)F)n1)S(C)(=O)=O | ABL1 F317I phosphorylated | binding | 1 µM | 79
Cc1cnc(Nc2ccc(C(=O)N3CCC(N4CCCC4)CC3)cc2)nc1-c1cc2ccccc2s1 | ABL1 F317I phosphorylated | binding, competition with immobilised ligand | 1 µM | 57
C[C@@H]1CN(c2cc(-c3n[nH]c4ccc(OC5(C)CC5)cc34)ncn2)C[C@H](C)O1 | ABL1 Y253F phosphorylated | cell-free assay, competition with immobilised ligand | 0.1 µM | 66
O=C(c1ccc(Nc2ncc(Cl)c(-c3ccc(Cl)s3)n2)cc1)N1CCC(N2CCCC2)CC1 | ABL1 E255K phosphorylated | binding, competition with immobilised ligand | 1 µM | 4.3
CCC(=O)N[C@@H]1CC[C@H](C(=O)N(C)c2ccc(-c3nc4ccccc4o3)cc2)C1 | ABL1 Q252H non-phosphorylated | cell-free assay, competition with immobilised ligand | 1 µM | 77
CN(CCCC(F)(F)F)c1nccc(-c2cnn3ncccc23)n1 | ABL1 T315I | binding | 1 µM | 100
